The nature of data set [1]: Selectivity index, ratio of IC50 for human HMEC1 cells to IC50 for antimalarial activity against CQ-susceptible Plasmodium falciparum D10 infected in human type A-positive red blood cells. Format: toxicity. The note with it: read-out: Ratio IC50. An outline of the steps: (§1)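 SI taken as HMEC-1 IC50 divided by antiplasmodial IC50. […] Each value is the mean of three experiments done in duplicate, with SD.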

Data set [2] is described as follows: Selectivity index, ratio of IC50 for human HMEC1 cells to IC50 for antimalarial activity against CQ-resistant Plasmodium falciparum W2 infected in human type A-positive red blood cells. Format: toxicity. The note with it: read-out: Ratio IC50. An outline of the steps:
as §1

For data set [3], the system named is Plasmodium falciparum. The data set can be described thus: Inhibition of recombinant His-tagged Plasmodium falciparum GAPDH expressed in Escherichia coli assessed as reduction in NADH formation by measuring Kinact/Ki ratio in presence of NAD+, DL-glyceraldehyde 3-phosphate and GAPDH by spectrophotometry based Ferdinand assay.
In a further data set the test system is HMEC-1. The data set can be described thus: Cytotoxicity in human HMEC1 cells assessed as reduction in cell viability incubated for 72 hrs by MTT assay. It counts as cell-based. The note with it: HMEC-1, 72 h. An outline of the steps:
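Human endothelial HMEC-1 cells exposed to compound for 72 h, then viability read by MTT (tetrazolium reduction) assay. Values are the mean ± SD of three separate experiments, each run in duplicate.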
Background: Tetrazolium dyes change colour on reduction, which living cells bring about.

Data set [4] deals with Plasmodium falciparum. The data set can be described thus: Antimalarial activity against CQ-resistant Plasmodium falciparum W2 infected in human type A-positive red blood cells assessed as inhibition of parasite growth incubated for 72 hrs by spectrophotometry based parasite lactate dehydrogenase assay. Format: functional, organism-based. In a few lines:
(§2)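 pLDH assay on P. falciparum D10 and W2 blood-stage cultures exposed to compound for 72 h; chloroquine run as control. IC50 values are the mean of three separate experiments, each done in duplicate, with SD.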

Data set [5] deals with Plasmodium falciparum. The data set can be described thus: Antimalarial activity against CQ-susceptible Plasmodium falciparum D10 infected in human type A-positive red blood cells assessed as inhibition of parasite growth incubated for 72 hrs by spectrophotometry based parasite lactate dehydrogenase assay. It counts as functional, organism-based. In a few lines: as §2
Where [6] appears, read: Plasmodium falciparum, W2, 72 h, read-out: IC50.
The mark [7] stands for this setting: Plasmodium falciparum, D10, 72 h, read-out: IC50.

Activity calls are given as the source filed them. No cut-off for these calls is given here. A value given as a limit tells only on which side of the number the result lay.

What is called IC50 is the point on the concentration scale where inhibition reaches its midpoint. Take `N[C@H](C(=O)NCc1ccccc1)[C@@H]1CC(Br)=NO1`: the selectivity ratio in data set [1] worked out at 41.4; in data set [2], 31. Moreover, in the data set on Plasmodium falciparum [3], the Ratio came to 0.6 s⁻¹ M⁻¹. Further, the 50% inhibitory concentration (IC50) in the data set with HMEC-1 worked out at 14.9 µM; with Plasmodium falciparum [4] (setting [6]) it was 0.48 µM; with Plasmodium falciparum [5] (setting [7]) it was 0.36 µM.

In the case of `COc1ccc(CNC(=O)[C@@H](N)[C@@H]2CC(Br)=NO2)cc1`, the Ratio result in the data set on Plasmodium falciparum [3] was “inactive”.

On to `N[C@H](C(=O)NCc1ccc(F)cc1)[C@@H]1CC(Br)=NO1`, for which, in the data set on Plasmodium falciparum [3], the Ratio result is “inactive”.

Consider `N[C@H](CSCc1ccccc1)[C@H]1CC(Br)=NO1`, for which, in the data set with Plasmodium falciparum [3], the Ratio came to 0.2 s⁻¹ M⁻¹. In addition, the IC50 result with Plasmodium falciparum [4] and in the data set on Plasmodium falciparum [5] was “Not Active” throughout.

Take `N[C@H](C(=O)NCCc1ccccc1)[C@@H]1CC(Br)=NO1`: the selectivity ratio is above 357 in data set [1] and above 400 in data set [2]. In addition, the Ratio with Plasmodium falciparum [3] came to 0.4 s⁻¹ M⁻¹. In addition, the IC50 in the data set on HMEC-1 is above 100 µM; in the data set on Plasmodium falciparum [4] (setting [6]), 0.25 µM; in the data set on Plasmodium falciparum [5] (setting [7]) it was 0.28 µM.

For `N[C@H](C(=O)OCc1ccccc1)[C@@H]1CC(Br)=NO1`, the selectivity ratio in data set [1] was above 176; in data set [2], above 250. For the same compound, the Ratio in the data set on Plasmodium falciparum [3] worked out at 6.6 s⁻¹ M⁻¹. The IC50 with HMEC-1 was above 65 µM; in the data set on Plasmodium falciparum [4] (setting [6]), 0.26 µM; in the data set on Plasmodium falciparum [5] (setting [7]), 0.37 µM.

As to `N[C@H](CSCc1ccccc1)[C@@H]1CC(Br)=NO1`, the Ratio in the data set on Plasmodium falciparum [3] came to 1.6 s⁻¹ M⁻¹. The IC50 entry with Plasmodium falciparum [4] and in the data set on Plasmodium falciparum [5] was “Not Active” in each case.

For `N[C@H](CS(=O)(=O)Cc1ccccc1)[C@@H]1CC(Br)=NO1`, the Ratio result in the data set on Plasmodium falciparum [3] was “inactive”.

Consider `N[C@H](C(=O)O)[C@@H]1CC(Br)=NO1`, for which the selectivity ratio in data set [1] was 56.3; in data set [2], 57.9. In addition, in the data set with Plasmodium falciparum [3], the Ratio amounted to 0.7 s⁻¹ M⁻¹. Also, the IC50 in the data set with HMEC-1 turned out to be 19.7 µM; in the data set with Plasmodium falciparum [4] (setting [6]), 0.34 µM; in the data set on Plasmodium falciparum [5] (setting [7]), 0.35 µM.

On to `COC(=O)[C@@H](N)[C@@H]1CC(Br)=NO1`, for which the selectivity ratio was determined as 44 in data set [1] and 39.5 in data set [2]. Moreover, in the data set on Plasmodium falciparum [3], the Ratio was 10.7 s⁻¹ M⁻¹. In addition, the IC50 with HMEC-1 came out at 34.8 µM; in the data set with Plasmodium falciparum [4] (setting [6]), 0.88 µM; in the data set on Plasmodium falciparum [5] (setting [7]), 0.79 µM.

As for `N[C@H](COCc1ccccc1)[C@@H]1CC(Br)=NO1`, the Ratio in the data set with Plasmodium falciparum [3] came to 2.6 s⁻¹ M⁻¹. In addition, the IC50 result with Plasmodium falciparum [4] and in the data set with Plasmodium falciparum [5] was “Not Active” each time.

On to `N[C@H](CS(=O)(=O)Cc1ccccc1)[C@H]1CC(Br)=NO1`, for which, in the data set with Plasmodium falciparum [3], the Ratio was determined as 1.6 s⁻¹ M⁻¹. In addition, the IC50 result with Plasmodium falciparum [4] and in the data set on Plasmodium falciparum [5] was “Not Active” each time.

As for `CCN(CC)CCCC(C)Nc1ccnc2cc(Cl)ccc12` (configuration not stated) [CHLOROQUINE], the IC50 with HMEC-1 is above 40 µM.

Consider `N[C@H](C(=O)NCc1ccc([N+](=O)[O-])cc1)[C@@H]1CC(Br)=NO1`, for which the selectivity ratio in data set [1] turned out to be 45.7; in data set [2] it was 50.1. In the data set on Plasmodium falciparum [3], the Ratio was 1.9 s⁻¹ M⁻¹. Moreover, the IC50 in the data set with HMEC-1 came out at 36.1 µM; in the data set on Plasmodium falciparum [4] (setting [6]), 0.72 µM; with Plasmodium falciparum [5] (setting [7]), 0.79 µM.

The values above are taken from ChEMBL document CHEMBL4339222, “Covalent Inhibitors of Plasmodium falciparum Glyceraldehyde 3-Phosphate Dehydrogenase with Antimalarial Activity in Vitro” (ACS Med Chem Lett, 2019).
